In ChEMBL document CHEMBL2406947, “Syntheses and evaluation of novel isoliquiritigenin derivatives as potential dual inhibitors for amyloid-beta aggregation and 5-lipoxygenase” (Eur J Med Chem, 2013) one finds IC50 and inhibition data, which are given here for 27 molecules.

The source made the active and inactive calls. The rule behind the calls is not given here.

Test [1] addresses T1, Amyloid-beta precursor protein (Homo sapiens, UniProt P05067). Briefly: Inhibition of amyloid beta (1-42) self-mediated aggregation (unknown origin) after 5 days by thioflavin T fluorescence method.
Test [2] in a line: Cytotoxicity against human SH-SY5Y cells after 48 hrs by MTT assay. It is filed as cell-based. In short, it runs like this:
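SH-SY5Y cells grown in DMEM with 10% FBS, 1 mM glutamine, penicillin/streptomycin, 5% CO2, 37 °C; seeded 10,000 cells/well, treated after 24 h with 0-100 µM for 48 h; MTT (5 mg/mL stock) added for 4 h, formazan dissolved in DMSO, absorbance at 570 nm.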
In general terms: Tetrazolium assays rely on reduction of a dye to a coloured formazan, in cell work by metabolically active cells.

Test [3] can be described thus: Inhibition of potato 5-LOX using linoleic acid as substrate assessed as hydroperoxides production after 5 mins by enzyme immuno assay. The arrangement: species or system Solanum tuberosum.
For test [4], the target named is T1, Amyloid-beta precursor protein. Nature of the test: Inhibition of amyloid beta (1 to 42) fibrilation (unknown origin) assessed as reduction in […] structure formation at 10 uM after 2 days by CD spectroscopy assay. In short, it runs like this:
(§1)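 20 µM Aβ(1-42) incubated with or without 10 µM compound in 50 mM sodium phosphate pH 7.4 at 37 °C for 2 days; CD spectra recorded at 25 °C, 190-260 nm, 1 mm quartz cell, 0.5 nm bandwidth, 10 nm/min; background and compound spectra subtracted.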

The target is the same in test [5]. Nature of the test: Inhibition of amyloid beta (1 to 42) fibrilation (unknown origin) at 20 uM after 4 days by transmission electron microscopic analysis. In short, it runs like this: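 Aβ(1-42) at 40 µM final in 50 mM phosphate pH 7.4 incubated at 37 °C for 4 days with or without 20 µM compound; samples applied to carbon-coated grids, water-washed, negatively stained 1 min with 2% uranyl acetate, examined by transmission electron microscopy.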

For test [6] the target is unchanged. Nature of the test: Inhibition of amyloid beta (1 to 42) fibrilation (unknown origin) assessed as reduction in beta-sheet structure formation at 10 uM after 2 days by CD spectroscopy assay. The gist of the method:
as §1

T1 sequence (P05067 whole entry): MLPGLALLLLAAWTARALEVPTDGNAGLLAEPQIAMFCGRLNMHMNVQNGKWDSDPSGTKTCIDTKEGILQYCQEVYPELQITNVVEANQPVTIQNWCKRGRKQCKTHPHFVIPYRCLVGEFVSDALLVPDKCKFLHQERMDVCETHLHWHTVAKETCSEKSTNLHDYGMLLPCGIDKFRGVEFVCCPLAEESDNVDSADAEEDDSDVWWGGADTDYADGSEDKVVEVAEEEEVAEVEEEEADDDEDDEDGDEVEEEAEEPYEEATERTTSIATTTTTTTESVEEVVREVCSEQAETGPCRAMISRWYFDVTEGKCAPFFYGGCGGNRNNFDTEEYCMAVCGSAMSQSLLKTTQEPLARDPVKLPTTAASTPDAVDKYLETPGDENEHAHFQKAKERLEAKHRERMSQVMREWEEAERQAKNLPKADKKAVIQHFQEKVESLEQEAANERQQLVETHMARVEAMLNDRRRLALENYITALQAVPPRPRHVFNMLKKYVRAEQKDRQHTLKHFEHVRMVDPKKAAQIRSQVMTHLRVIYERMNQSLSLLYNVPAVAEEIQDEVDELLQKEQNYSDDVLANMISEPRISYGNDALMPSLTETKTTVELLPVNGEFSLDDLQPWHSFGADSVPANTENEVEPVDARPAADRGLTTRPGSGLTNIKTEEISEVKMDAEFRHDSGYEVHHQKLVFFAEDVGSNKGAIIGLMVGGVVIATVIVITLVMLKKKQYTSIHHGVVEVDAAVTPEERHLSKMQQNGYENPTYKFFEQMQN

As to `CCOCCCOc1ccc(/C=C/C(=O)c2ccc(OC)cc2O)cc1OC`, the IC50 – broadly, the midpoint of a concentration-inhibition curve – in test [1] was 5.8 µM; in test [2] it was more than 100 µM; in test [3], 12.4 µM.
In the case of `COc1ccc(C(=O)/C=C/c2ccc(C(=O)N3CCOCC3)cc2)c(O)c1`, in test [4], the inhibition entry is “inactive”. Besides, the inhibition entry in test [5] and in test [6] was “Active” each time. Moreover, the IC50 was 3.2 µM in test [1], more than 100 µM in test [2] and 6.1 µM in test [3].
`COc1ccc(C(=O)/C=C/c2ccc(C(=O)Nc3cc([N+](=O)[O-])ccc3O)cc2)c(O)c1`: the IC50 in test [1] was 13.3 µM; in test [2] it was more than 100 µM; in test [3] it was 11.4 µM.
In the case of `COc1ccc(C(=O)/C=C/c2ccc(C(=O)Nc3ccccc3OC)cc2)c(O)c1`, the IC50 in test [1] is 7.3 µM; in test [2] it was more than 100 µM; in test [3], 24.9 µM.
As to `COc1ccc(C(=O)/C=C/c2ccc(OCCCOc3ccccc3)c(OC)c2)c(O)c1`, the results for the IC50 in test [1], in test [2] and in test [3] were 10.9 µM, more than 100 µM and 13 µM, respectively.
For `COc1ccc(C(=O)/C=C/c2ccc(C(=O)O)cc2)c(O)c1` the same measures were 18.5 µM, more than 100 µM and 30.3 µM.
The corresponding values for `COc1ccc(C(=O)/C=C/c2ccc(C(=O)N3CCCC3)cc2)c(O)c1` are 14.6 µM, more than 100 µM and 10.5 µM.
On to `COc1ccc(C(=O)/C=C/c2ccc(C(=O)Nc3ccccc3O)cc2)c(O)c1`, for which the IC50 in test [1] is 10.1 µM; in test [2], more than 100 µM; in test [3], 16.5 µM.
As for `COc1ccc(C(=O)/C=C/c2ccc(C(=O)NC(C)C)cc2)c(O)c1`, the IC50 in test [1] is 17.8 µM; in test [2], more than 100 µM; in test [3], 22.1 µM.
Consider `COc1ccc(C(=O)/C=C/c2cc(OC)c(OC)cc2OC)c(O)c1`, for which the IC50 in test [1] is 10.2 µM; in test [2], more than 100 µM; in test [3], 14.1 µM.
The corresponding values for `COc1ccc(C(=O)/C=C/c2cc(OC)c(OC)c(OC)c2)c(O)c1` are 9.7 µM, more than 100 µM and 10.3 µM.
As for `COc1ccc(/C=C/C(=O)c2ccc(OC)cc2O)cc1`, the results for the IC50 in test [1], in test [2] and in test [3] were 8.4 µM, more than 100 µM and 15.9 µM, respectively.
In the case of `COc1ccc(C(=O)/C=C/c2ccc(C(=O)N3CCN(C)CC3)cc2)c(O)c1`, the figures for the IC50 in test [1], in test [2] and in test [3] were 2.2 µM, more than 100 µM and 7.9 µM, respectively.
For `COc1ccc(C(=O)/C=C/c2ccc(C(=O)Nc3ccc(C)cc3C)cc2)c(O)c1`, the IC50 in test [1] was 8.3 µM; in test [2], more than 100 µM; in test [3] it was 16.3 µM.
Turning to `CCCNC(=O)c1ccc(/C=C/C(=O)c2ccc(OC)cc2O)cc1`, the IC50 in test [1] was 19.9 µM; in test [2], more than 100 µM; in test [3], 12.9 µM.
In the case of `CC(Cc1ccc(O)c(O)c1)C(C)Cc1ccc(O)c(O)c1` (stereo unspecified) [NORDIHYDROGUAIARETIC ACID], the IC50 in test [3] came out at 12.4 µM.
Turning to `CCOCCOc1ccc(/C=C/C(=O)c2ccc(OC)cc2O)cc1`, the IC50 is 19.1 µM in test [1], more than 100 µM in test [2] and 9.7 µM in test [3].
Take `COc1ccc(C(=O)/C=C/c2ccc(C(=O)NCc3ccccc3)cc2)c(O)c1`: the IC50 in test [1] is 18.9 µM; in test [2], more than 100 µM; in test [3], 18 µM.
For the molecule `O=C(/C=C/c1ccc(O)cc1)c1ccc(O)cc1O` [ISOLIQUIRITIGENIN], the IC50 in test [1] came to 19.7 µM; in test [3], 18.6 µM.
On to `COc1ccc(C(=O)/C=C/c2ccc(OCc3ccccc3)cc2)c(O)c1`, for which the figures for the IC50 in test [1], in test [2] and in test [3] were 7.8 µM, more than 100 µM and 10.2 µM, respectively.
For `COC(=O)c1ccc(/C=C/C(=O)c2ccc(OC)cc2O)cc1` the same measures were 23.8 µM, more than 100 µM and 35.8 µM.
The corresponding values for `COc1ccc(C(=O)/C=C/c2cc(Br)c(OCc3ccccc3)c(OC)c2)c(O)c1` are 12.5 µM, more than 100 µM and 11.6 µM.
As to `COc1ccc(C(=O)/C=C/c2ccc(C(=O)N3CCCCC3)cc2)c(O)c1`, the IC50 in test [1] was 5.9 µM; in test [2], more than 100 µM; in test [3] it was 6.8 µM.
Take `CCOCCOc1cccc(/C=C/C(=O)c2ccc(OC)cc2O)c1`: the IC50 is 10.5 µM in test [1], more than 100 µM in test [2] and 16.8 µM in test [3].
As for `COc1ccc(C(=O)/C=C/c2ccc(C(=O)NCCc3ccccc3)cc2)c(O)c1`, the IC50 in test [1] was 19.1 µM; in test [2], more than 100 µM; in test [3], 14.2 µM.
For `COc1ccc(C(=O)/C=C/c2ccc(C(=O)N(C)c3ccccc3)cc2)c(O)c1`, the results for the IC50 in test [1], in test [2] and in test [3] were 20.1 µM, more than 100 µM and 20.4 µM, respectively.
With `CCCCCCCCCCCCNC(=O)c1ccc(/C=C/C(=O)c2ccc(OC)cc2O)cc1`, the IC50 in test [1] is 15.9 µM; in test [2], more than 100 µM; in test [3] it was 15.7 µM.
